{"source": "ChEMBL document CHEMBL1138050", "about": "“Furan-2-ylmethylene thiazolidinediones as novel, potent, and selective inhibitors of phosphoinositide 3-kinase gamma” (J Med Chem, 2006)", "key": {"[1]": {"molecular_target": "Serine/threonine-protein kinase D1 (Homo sapiens) (UniProt Q15139)", "test": "Residual activity at human PKCmu at 10 uM in presence of 10 uM ATP relative to control", "outline": "(§1)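 Single-concentration counter-screen across a panel of 80 Ser/Thr and Tyr protein kinases. Compound was tested at 10 µM with ATP at 10 µM. Activity remaining in each kinase is expressed relative to control.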"}, "[2]": {"molecular_target": "Mitogen-activated protein kinase 13 (Homo sapiens) (UniProt O15264)", "test": "Residual activity at human SAPK4 at 10 uM in presence of 10 uM ATP relative to control", "outline": "as §1"}, "[3]": {"molecular_target": "Cyclin-dependent kinase 7/ cyclin H (Homo sapiens) (UniProt P51946+P50613)", "test": "Residual activity at human CDK7/CyclinH/MAT1 at 10 uM in presence of 10 uM ATP relative to control", "format": "protein-complex assay", "outline": "(§2)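 Panel of Ser/Thr and Tyr protein kinases, each tested with 10 µM compound in the presence of 10 µM ATP; activity expressed relative to control.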"}, "Mus musculus": {"test_system": "Mus musculus", "test": "Reduction of neutrophil recruitment in mouse at 10 mg/kg, po", "format": "functional", "set-up": "scale not given: the % may be the effect or the level left", "outline": "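Thioglycollate-induced peritonitis in mice. Compound given orally at 10 mg/kg; peritoneal neutrophil recruitment measured 4 h after thioglycollate injection, reported as percent reduction.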"}, "[4]": {"molecular_target": "Tyrosine-protein kinase Fes/Fps (Homo sapiens) (UniProt P07332)", "test": "Residual activity at human Fes at 10 uM in presence of 10 uM ATP relative to control", "outline": "as §2"}, "[5]": {"molecular_target": "Glycogen synthase kinase-3 beta (Homo sapiens) (UniProt P49841)", "sequence (P49841 whole entry, looked up)": "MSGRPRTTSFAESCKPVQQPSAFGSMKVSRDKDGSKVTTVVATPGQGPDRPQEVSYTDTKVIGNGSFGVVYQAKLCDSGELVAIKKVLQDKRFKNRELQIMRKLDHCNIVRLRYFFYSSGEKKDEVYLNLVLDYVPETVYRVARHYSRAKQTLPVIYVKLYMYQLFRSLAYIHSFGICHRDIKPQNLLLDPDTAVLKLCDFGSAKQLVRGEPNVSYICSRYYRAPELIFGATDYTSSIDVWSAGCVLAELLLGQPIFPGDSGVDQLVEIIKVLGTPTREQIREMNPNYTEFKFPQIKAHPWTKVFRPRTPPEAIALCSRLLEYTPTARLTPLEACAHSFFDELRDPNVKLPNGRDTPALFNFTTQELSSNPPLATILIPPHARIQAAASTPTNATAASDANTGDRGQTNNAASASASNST", "test": "Residual activity at human GSK3-beta at 10 uM in presence of 10 uM ATP relative to control", "outline": "as §2"}, "[6]": {"molecular_target": "Tyrosine-protein kinase ZAP-70 (Homo sapiens) (UniProt P43403)", "test": "Residual activity at human ZAP70 at 10 uM in presence of 10 uM ATP relative to control", "outline": "as §1"}, "[7]": {"molecular_target": "Dual specificity mitogen-activated protein kinase kinase 7 (Homo sapiens, UniProt O14733)", "test": "Inhibition of human MKK7beta"}, "[8]": {"molecular_target": "Insulin-like growth factor 1 receptor (Homo sapiens) (UniProt P08069)", "test": "Residual activity at human IGF1R at 10 uM in presence of 10 uM ATP relative to control", "outline": "as §2"}, "[9]": {"molecular_target": "Tyrosine-protein kinase Fyn (Homo sapiens) (UniProt P06241)", "test": "Residual activity at human FYN at 10 uM in presence of 10 uM ATP relative to control", "outline": "as §2"}, "[10]": {"molecular_target": "Aurora kinase A (Homo sapiens) (UniProt O14965)", "test": "Residual activity at human Aurora A at 10 uM in presence of 10 uM ATP relative to control", "outline": "as §2"}, "[11]": {"molecular_target": "Tyrosine-protein kinase Lyn (Homo sapiens) (UniProt P07948)", "test": "Residual activity at human Lyn at 10 uM in presence of 10 uM ATP relative to control", "outline": "as §1"}, "[12]": {"molecular_target": "Calcium/calmodulin-dependent protein kinase type IV (Homo sapiens) (UniProt Q16566)", "test": "Residual activity at human CaMK4 at 10 uM in presence of 10 uM ATP relative to control", "outline": "as §2"}, "[13]": {"molecular_target": "Cyclin-dependent kinase 2/cyclin E (Homo sapiens) (UniProt P24864+P24941+O96020)", "test": "Residual activity at human CDK2/CyclinE at 10 uM in presence of 10 uM ATP relative to control", "format": "protein-complex assay", "outline": "as §2"}, "[14]": {"molecular_target": "Protein kinase C gamma type (Homo sapiens) (UniProt P05129)", "test": "Residual activity at human PKCgamma at 10 uM in presence of 10 uM ATP relative to control", "outline": "as §1"}, "[15]": {"molecular_target": "Protein kinase C eta type (Homo sapiens) (UniProt P24723)", "test": "Residual activity at human PKCeta at 10 uM in presence of 10 uM ATP relative to control", "outline": "as §1"}, "[16]": {"molecular_target": "Cyclin-dependent kinase 2/cyclin A (Homo sapiens) (UniProt P24941+P20248+P78396)", "test": "Residual activity at human CDK2/CyclinA at 10 uM in presence of 10 uM ATP relative to control", "format": "protein-complex assay", "outline": "as §2"}, "[17]": {"molecular_target": "Platelet-derived growth factor receptor beta (Homo sapiens) (UniProt P09619)", "test": "Residual activity at human PDGFRbeta at 10 uM in presence of 10 uM ATP relative to control", "outline": "as §1"}, "[18]": {"molecular_target": "Serine/threonine-protein kinase D2 (Homo sapiens) (UniProt Q9BZL6)", "sequence (Q9BZL6 whole entry)": "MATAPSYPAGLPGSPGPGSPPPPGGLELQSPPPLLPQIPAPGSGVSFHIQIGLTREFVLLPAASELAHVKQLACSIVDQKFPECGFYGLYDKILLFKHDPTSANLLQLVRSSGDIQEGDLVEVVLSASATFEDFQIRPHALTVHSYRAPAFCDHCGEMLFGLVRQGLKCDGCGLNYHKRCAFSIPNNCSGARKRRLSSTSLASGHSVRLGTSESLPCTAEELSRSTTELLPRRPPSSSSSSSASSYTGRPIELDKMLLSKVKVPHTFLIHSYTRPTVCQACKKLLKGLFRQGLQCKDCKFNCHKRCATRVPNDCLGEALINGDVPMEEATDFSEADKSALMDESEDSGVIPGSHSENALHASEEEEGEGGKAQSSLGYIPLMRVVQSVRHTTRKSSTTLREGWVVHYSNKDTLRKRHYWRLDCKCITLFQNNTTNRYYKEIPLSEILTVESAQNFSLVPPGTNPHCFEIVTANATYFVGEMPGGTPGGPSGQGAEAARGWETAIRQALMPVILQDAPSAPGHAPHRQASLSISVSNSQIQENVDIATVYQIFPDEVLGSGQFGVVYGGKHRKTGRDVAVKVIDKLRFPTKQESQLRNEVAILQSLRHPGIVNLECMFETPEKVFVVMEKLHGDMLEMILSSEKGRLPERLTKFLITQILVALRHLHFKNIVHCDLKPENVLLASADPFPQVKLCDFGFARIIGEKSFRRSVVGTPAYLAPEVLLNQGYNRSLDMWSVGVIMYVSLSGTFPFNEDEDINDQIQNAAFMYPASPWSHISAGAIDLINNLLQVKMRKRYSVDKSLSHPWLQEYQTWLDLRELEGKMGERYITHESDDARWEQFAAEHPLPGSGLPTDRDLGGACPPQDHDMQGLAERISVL", "test": "Residual activity at human PKD2 at 10 uM in presence of 10 uM ATP relative to control", "outline": "as §1"}, "[19]": {"molecular_target": "Protein kinase C beta type (Homo sapiens) (UniProt P05771)", "test": "Residual activity at human PKCbeta2 at 10 uM in presence of 10 uM ATP relative to control", "outline": "as §1"}, "[20]": {"molecular_target": "Ribosomal protein S6 kinase alpha-1 (Homo sapiens) (UniProt Q15418)", "sequence (Q15418 whole entry)": "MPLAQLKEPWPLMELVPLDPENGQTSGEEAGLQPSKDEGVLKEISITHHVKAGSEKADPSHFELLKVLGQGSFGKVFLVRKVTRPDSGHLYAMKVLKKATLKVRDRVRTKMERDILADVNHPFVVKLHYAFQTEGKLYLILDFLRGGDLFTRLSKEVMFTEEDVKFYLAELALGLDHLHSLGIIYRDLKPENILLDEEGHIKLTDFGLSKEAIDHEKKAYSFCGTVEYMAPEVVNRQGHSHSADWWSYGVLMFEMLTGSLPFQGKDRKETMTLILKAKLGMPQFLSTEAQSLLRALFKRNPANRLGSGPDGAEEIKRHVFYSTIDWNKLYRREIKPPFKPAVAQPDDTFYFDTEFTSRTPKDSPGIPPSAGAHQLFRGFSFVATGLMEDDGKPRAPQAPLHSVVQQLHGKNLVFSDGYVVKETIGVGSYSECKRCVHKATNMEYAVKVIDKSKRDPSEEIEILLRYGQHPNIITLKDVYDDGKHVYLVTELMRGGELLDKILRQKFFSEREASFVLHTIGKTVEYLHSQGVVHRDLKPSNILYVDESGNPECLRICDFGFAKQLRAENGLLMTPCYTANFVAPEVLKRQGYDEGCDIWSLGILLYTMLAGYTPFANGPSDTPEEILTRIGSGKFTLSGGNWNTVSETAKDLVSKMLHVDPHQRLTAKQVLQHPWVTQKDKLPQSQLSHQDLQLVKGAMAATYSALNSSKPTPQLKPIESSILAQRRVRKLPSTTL", "test": "Residual activity at human Rsk1 at 10 uM in presence of 10 uM ATP relative to control", "outline": "as §1"}, "[21]": {"molecular_target": "Tyrosine-protein kinase Yes (Homo sapiens) (UniProt P07947)", "sequence (P07947 2-543 limits assumed)": "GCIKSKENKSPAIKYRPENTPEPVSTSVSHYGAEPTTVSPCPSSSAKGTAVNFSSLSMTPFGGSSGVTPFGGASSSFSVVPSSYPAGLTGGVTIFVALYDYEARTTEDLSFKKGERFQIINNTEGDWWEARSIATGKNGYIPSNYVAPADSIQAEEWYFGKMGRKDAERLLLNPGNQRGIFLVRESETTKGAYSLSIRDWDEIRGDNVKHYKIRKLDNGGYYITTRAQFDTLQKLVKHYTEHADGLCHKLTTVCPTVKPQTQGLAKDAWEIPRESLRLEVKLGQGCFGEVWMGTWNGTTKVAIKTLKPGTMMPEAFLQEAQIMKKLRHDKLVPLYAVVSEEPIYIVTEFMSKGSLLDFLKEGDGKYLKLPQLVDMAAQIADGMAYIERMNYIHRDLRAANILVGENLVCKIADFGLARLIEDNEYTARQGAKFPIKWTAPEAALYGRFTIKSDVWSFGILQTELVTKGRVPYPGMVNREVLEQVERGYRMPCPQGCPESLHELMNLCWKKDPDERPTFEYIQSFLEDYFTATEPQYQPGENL", "test": "Inhibition of human Yes at 10 uM in presence of 10 uM ATP relative to control", "set-up": "scale not given: the % may be the effect or the level left", "outline": "as §2"}, "[22]": {"molecular_target": "Insulin receptor (Homo sapiens) (UniProt P06213)", "test": "Residual activity at human IR at 10 uM in presence of 10 uM ATP relative to control", "outline": "as §2"}, "[23]": {"molecular_target": "Tyrosine-protein kinase receptor UFO (Homo sapiens) (UniProt P30530)", "test": "Residual activity at human Axl at 10 uM in presence of 10 uM ATP relative to control", "outline": "as §2"}, "RAW264.7": {"test_system": "RAW264.7", "test": "Inhibition of C5a-mediated PKB/Akt phosphorylation in mouse Raw264 macrophage", "format": "functional, cell-based", "outline": "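Raw-264 murine macrophages starved 3 h in serum-free medium, pretreated 30 min with inhibitor or DMSO, then stimulated 5 min with 50 nM C5a. Phospho-Ser-473 Akt measured by ELISA. Concentration-response; IC50. Mean ± standard deviation of four independent experiments done in triplicate.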"}, "[24]": {"molecular_target": "Mitogen-activated protein kinase 12 (Homo sapiens) (UniProt P53778)", "sequence (P53778 whole entry)": "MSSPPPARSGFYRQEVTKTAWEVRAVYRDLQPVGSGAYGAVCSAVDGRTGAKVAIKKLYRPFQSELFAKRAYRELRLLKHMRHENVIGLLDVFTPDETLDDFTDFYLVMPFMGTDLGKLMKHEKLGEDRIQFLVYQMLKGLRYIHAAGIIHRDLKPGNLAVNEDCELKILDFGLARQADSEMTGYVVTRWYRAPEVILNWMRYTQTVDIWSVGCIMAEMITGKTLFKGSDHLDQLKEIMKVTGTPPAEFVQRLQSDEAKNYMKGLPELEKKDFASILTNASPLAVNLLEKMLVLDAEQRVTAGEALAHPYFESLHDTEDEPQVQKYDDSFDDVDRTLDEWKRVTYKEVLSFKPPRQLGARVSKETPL", "test": "Residual activity at human SAPK3 at 10 uM in presence of 10 uM ATP relative to control", "outline": "as §1"}, "[25]": {"molecular_target": "Protein kinase C alpha type (Homo sapiens) (UniProt P17252)", "test": "Residual activity at human PKCalpha at 10 uM in presence of 10 uM ATP relative to control", "outline": "as §1"}, "[26]": {"molecular_target": "Tyrosine-protein kinase Lck (Homo sapiens) (UniProt P06239)", "test": "Residual activity at human Lck at 10 uM in presence of 10 uM ATP relative to control", "outline": "as §1"}, "[27]": {"molecular_target": "Ribosomal protein S6 kinase alpha-2 (Homo sapiens) (UniProt Q15349)", "sequence (Q15349 whole entry)": "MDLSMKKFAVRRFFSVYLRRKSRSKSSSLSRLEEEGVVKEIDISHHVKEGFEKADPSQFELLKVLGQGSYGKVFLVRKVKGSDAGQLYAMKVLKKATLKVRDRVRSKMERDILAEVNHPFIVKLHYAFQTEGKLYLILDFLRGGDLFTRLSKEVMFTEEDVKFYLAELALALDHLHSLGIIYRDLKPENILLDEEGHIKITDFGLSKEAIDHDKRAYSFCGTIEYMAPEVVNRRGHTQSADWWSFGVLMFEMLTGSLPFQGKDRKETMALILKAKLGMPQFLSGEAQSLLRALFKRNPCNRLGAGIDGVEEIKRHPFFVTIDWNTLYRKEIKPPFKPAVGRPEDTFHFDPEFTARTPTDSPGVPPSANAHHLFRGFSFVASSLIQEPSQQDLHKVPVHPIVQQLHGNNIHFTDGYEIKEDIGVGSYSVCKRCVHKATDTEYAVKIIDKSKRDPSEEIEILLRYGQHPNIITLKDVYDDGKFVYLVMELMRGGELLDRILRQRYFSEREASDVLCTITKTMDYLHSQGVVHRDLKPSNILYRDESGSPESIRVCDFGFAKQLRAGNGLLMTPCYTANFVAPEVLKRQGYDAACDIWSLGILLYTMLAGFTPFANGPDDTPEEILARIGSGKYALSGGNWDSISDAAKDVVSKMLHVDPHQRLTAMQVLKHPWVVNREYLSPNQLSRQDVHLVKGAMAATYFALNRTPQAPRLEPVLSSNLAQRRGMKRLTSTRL", "test": "Residual activity at human Rsk2 at 10 uM in presence of 10 uM ATP relative to control", "outline": "as §1"}, "[28]": {"test": "Cmax in rat at 10 mg/kg, iv", "format": "ADME, organism-based", "set-up": "dose 10 mg/kg, route intravenous", "conditions": "in vivo", "outline": "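Rats given a single 10 mg/kg dose, intravenously or orally. The compound was given as its potassium salt, prepared with KOH in THF/water, for the in vivo work.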"}, "[29]": {"molecular_target": "Cytoplasmic tyrosine-protein kinase BMX (Homo sapiens) (UniProt P51813)", "sequence (P51813 whole entry)": "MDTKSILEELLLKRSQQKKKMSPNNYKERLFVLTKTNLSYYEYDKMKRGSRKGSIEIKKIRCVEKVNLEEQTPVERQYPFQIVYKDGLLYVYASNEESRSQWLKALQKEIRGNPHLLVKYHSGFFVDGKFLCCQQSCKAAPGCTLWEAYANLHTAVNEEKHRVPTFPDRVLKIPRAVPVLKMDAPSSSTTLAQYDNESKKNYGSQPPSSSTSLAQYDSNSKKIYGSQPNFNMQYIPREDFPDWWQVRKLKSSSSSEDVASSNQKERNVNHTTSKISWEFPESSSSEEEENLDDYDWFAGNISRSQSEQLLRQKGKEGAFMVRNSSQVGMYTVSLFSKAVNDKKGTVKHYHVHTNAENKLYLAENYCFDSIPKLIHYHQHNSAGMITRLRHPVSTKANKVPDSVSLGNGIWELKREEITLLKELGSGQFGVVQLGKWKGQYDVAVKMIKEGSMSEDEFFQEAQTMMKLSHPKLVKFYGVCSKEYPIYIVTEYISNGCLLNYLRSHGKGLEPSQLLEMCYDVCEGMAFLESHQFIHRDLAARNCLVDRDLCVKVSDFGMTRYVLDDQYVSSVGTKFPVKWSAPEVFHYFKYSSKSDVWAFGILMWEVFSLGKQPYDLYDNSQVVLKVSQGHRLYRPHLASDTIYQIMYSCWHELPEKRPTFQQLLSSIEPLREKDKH", "test": "Residual activity at human Bmx at 10 uM in presence of 10 uM ATP relative to control", "outline": "as §2"}}, "note": "pIC50: −log10 of the molar value."}
{"molecule": "O=C1NC(=O)/C(=C/c2ccc(-c3ccc(F)cc3O)o2)S1", "values": [{"measurement": "Activity", "setting": "[1]", "result": 98, "unit": "%"}, {"measurement": "Activity", "setting": "[2]", "result": 93, "unit": "%"}, {"measurement": "Activity", "setting": "[3]", "result": 77, "unit": "%"}, {"measurement": "Activity", "setting": "Mus musculus", "result": 35, "unit": "%"}, {"measurement": "Activity", "setting": "[4]", "result": 90, "unit": "%"}, {"measurement": "Activity", "setting": "[5]", "result": 84, "unit": "%"}, {"measurement": "Activity", "setting": "[6]", "result": 159, "unit": "%"}, {"measurement": "pIC50", "setting": "[7]", "result": "< 5.00"}, {"measurement": "Activity", "setting": "[8]", "result": 96, "unit": "%"}, {"measurement": "Activity", "setting": "[9]", "result": 91, "unit": "%"}, {"measurement": "Activity", "setting": "[10]", "result": 85, "unit": "%"}, {"measurement": "Activity", "setting": "[11]", "result": 101, "unit": "%"}, {"measurement": "Activity", "setting": "[12]", "result": 111, "unit": "%"}, {"measurement": "Activity", "setting": "[13]", "result": 93, "unit": "%"}, {"measurement": "Activity", "setting": "[14]", "result": 107, "unit": "%"}, {"measurement": "Activity", "setting": "[15]", "result": 91, "unit": "%"}, {"measurement": "Activity", "setting": "[16]", "result": 84, "unit": "%"}, {"measurement": "Activity", "setting": "[17]", "result": 96, "unit": "%"}, {"measurement": "Activity", "setting": "[18]", "result": 91, "unit": "%"}, {"measurement": "Activity", "setting": "[19]", "result": 98, "unit": "%"}, {"measurement": "Activity", "setting": "[20]", "result": 104, "unit": "%"}, {"measurement": "Activity", "setting": "[21]", "result": 99, "unit": "%"}, {"measurement": "Activity", "setting": "[22]", "result": 90, "unit": "%"}, {"measurement": "Activity", "setting": "[23]", "result": 74, "unit": "%"}, {"measurement": "pIC50", "setting": "RAW264.7", "result": 6.64}, {"measurement": "Activity", "setting": "[24]", "result": 93, "unit": "%"}, {"measurement": "Activity", "setting": "[25]", "result": 98, "unit": "%"}, {"measurement": "Activity", "setting": "[26]", "result": 104, "unit": "%"}, {"measurement": "Activity", "setting": "[27]", "result": 86, "unit": "%"}, {"measurement": "Cmax", "setting": "[28]", "result": 11400, "unit": "ng/mL"}, {"measurement": "Activity", "setting": "[29]", "result": 102, "unit": "%"}]}
